Experimental data taken from ChEMBL document CHEMBL2434910, “Investigation of 3-aryl-pyrimido[5,4-e][1,2,4]triazine-5,7-diones as small molecule antagonists of β-catenin/TCF transcription” (Bioorg Med Chem Lett, 2013).
The source made the active and inactive calls. The rule behind the calls is not given here.

Assays:
IEC-6 [1] = assay: Antagonist activity at Beta-catenin/TCF in rat IEC-6 cells assessed as inhibition of Wnt-3a-induced lgr5 expression up to 1.2 uM preincubated for 6 hrs followed by Wnt-3a induction measured after 12 hrs by qPCR analysis; type: cell-based
In short: (§1)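 IEC-6 rat intestinal epithelial cells given compound at a range of concentrations for 6 h, then recombinant mouse Wnt-3a (50 ng/mL) added for 12 h. Target transcript quantified by qPCR with gene-specific primers, normalised to U6. The Wnt-3a-stimulated level with no compound is set to 100%. IC50 taken from concentration-response; mean ± SEM reported where available.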

IEC-6 [2] = assay: Antagonist activity at Beta-catenin/TCF in rat IEC-6 cells assessed as inhibition of Wnt-3a-induced axin2 expression up to 1.2 uM preincubated for 6 hrs followed by Wnt-3a induction measured after 12 hrs by qPCR analysis; type: cell-based; in short: as §1
[3] = Antagonist activity at Beta-catenin/TCF in rat IEC-6 cells assessed as inhibition of Wnt-3a-induced axin2 expression preincubated for 6 hrs followed by Wnt-3a induction measured after 12 hrs by qPCR analysis; type: cell-based; in short: as §1
[4] = Antagonist activity at Beta-catenin/TCF in rat IEC-6 cells assessed as inhibition of Wnt-3a-induced lgr5 expression preincubated for 6 hrs followed by Wnt-3a induction measured after 12 hrs by qPCR analysis; type: cell-based; in short: as §1
DLD-1 [5] = assay: Antiproliferative activity against human DLD1 cells assessed as inhibition of colony formation at 0.3 to 0.5 uM after 2 weeks by crystal violet staining-based assay; type: functional, cell-based
In short: (§2)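 Cells seeded in medium with 10% serum containing the test compound, kept in the dark; surviving colonies counted two weeks after plating. Colony counts are from two independent experiments at each concentration, each run in triplicate.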

RKO [6] = assay: Antiproliferative activity against human RKO cells assessed as inhibition of colony formation at 0.3 to 0.5 uM after 2 weeks by crystal violet staining-based assay; type: functional, cell-based; in short: as §2
[7] = Metabolic stability in mouse liver microsomes assessed as compound remaining at 1 uM after 30 mins by LC-MS analysis; type: ADME, Microsome; conditions: read-out: Stability
In short: (§3)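 Compound (1 μM) incubated at 37°C with mouse liver microsomes to assess metabolic stability.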

[8] = Metabolic stability in mouse liver microsomes assessed as compound remaining at 1 uM after 10 mins by LC-MS analysis; type: ADME, Microsome; conditions: read-out: Stability; in short: as §3
Liver [9] = assay: Metabolic stability in mouse liver microsomes assessed as compound remaining at 1 uM after 3 mins by LC-MS analysis; type: ADME, Microsome; conditions: 0.05 h; in short: as §3
Liver [10] = assay: Metabolic stability in mouse liver microsomes assessed as half life at 1 uM after 1 to 60 mins by LC-MS analysis; type: ADME, Microsome; in short: as §3
[11] = Metabolic stability in mouse liver microsomes assessed as compound remaining at 1 uM after 60 mins by LC-MS analysis; type: ADME, Microsome; conditions: read-out: Stability; in short: as §3
DLD-1 [12] = assay: Downregulation of total beta-catenin protein level in human DLD1 cells at 3 to 10 uM after 20 hrs by Western blotting analysis; type: functional, cell-based
In short: (§4)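 DLD-1 colorectal cancer cells treated with compound for 20 h in the dark. β-Catenin (free and total pools) and cyclin D1 protein levels assessed by Western blot.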

DLD-1 [13] = assay: Downregulation of cyclin D1 protein level in human DLD1 cells at 3 to 10 uM after 20 hrs by Western blotting analysis; type: functional, cell-based; in short: as §4
IEC-6 [14] = assay: Antagonist activity at Beta-catenin/TCF in rat IEC-6 cells assessed as inhibition of Wnt-3a-induced axin2 expression up to 179 uM preincubated for 6 hrs followed by Wnt-3a induction measured after 12 hrs by qPCR analysis; type: cell-based; in short: as §1
DLD-1 [15] = assay: Antiproliferative activity against human DLD1 cells assessed as inhibition of colony formation at 1 to 3 uM after 2 weeks by crystal violet staining-based assay; type: functional, cell-based
In short: (§5)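 Colony formation assay. DLD-1 (bi-allelic APC mutation) and RKO (no β-catenin dysregulation) colon cancer cells seeded in medium with 10% serum containing compound. Surviving colonies visualised and counted two weeks after plating. Two independent experiments per concentration, each in triplicate. Compound incubations carried out in the dark.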

RKO [16] = assay: Antiproliferative activity against human RKO cells assessed as inhibition of colony formation at 1 to 3 uM after 2 weeks by crystal violet staining-based assay; type: functional, cell-based; in short: as §5
[17] = Downregulation of free beta-catenin protein level in HEK293T cells at 1 to 10 uM after 3 hrs by Western blotting analysis in presence of GSK3-beta antagonist SB216763; type: functional, cell-based; conditions: Homo sapiens, HEK-293T
In short: (§6)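 HEK293T cells treated with 5 μM SB216763 (GSK3β antagonist) together with various concentrations of compound, in the dark. Free and total β-catenin protein assessed by Western blot.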

[18] = Downregulation of free beta-catenin protein level in HEK293T cells after 3 hrs by Western blotting analysis in presence of dominant negative beta-TrCP; type: functional, cell-based; conditions: Homo sapiens; HEK-293T
SW480 [19] = assay: Downregulation of free beta-catenin protein level in human SW480 cells at 3 to 10 uM after 20 hrs by Western blotting analysis; type: functional, cell-based
SW480 [20] = assay: Downregulation of total beta-catenin protein level in human SW480 cells at 3 to 10 uM after 20 hrs by Western blotting analysis; type: functional, cell-based
DLD-1 [21] = assay: Downregulation of free beta-catenin protein level in human DLD1 cells at 3 to 10 uM after 20 hrs by Western blotting analysis; type: functional, cell-based; in short: as §4
HEK-293T = assay: Effect on total beta-catenin protein level in HEK293T cells at 1 to 10 uM after 3 hrs by Western blotting analysis in presence of GSK3-beta antagonist SB216763; type: functional, cell-based; conditions: Homo sapiens; in short: as §6
SW480 [22] = assay: Downregulation of axin2 protein level in human SW480 cells after 20 hrs by Western blotting analysis; type: functional, cell-based
[23] = Downregulation of free beta-catenin protein level in HEK293T cells after 3 hrs by Western blotting analysis in presence of GSK3-beta antagonist SB216763 and proteasome inhibitor MG-132; type: functional, cell-based; conditions: Homo sapiens; HEK-293T
IEC-6 [24] = assay: Antagonist activity at Beta-catenin/TCF in rat IEC-6 cells assessed as inhibition of Wnt-3a-induced lgr5 expression up to 0.7 uM preincubated for 6 hrs followed by Wnt-3a induction measured after 12 hrs by qPCR analysis; type: cell-based; in short: as §1
IEC-6 [25] = assay: Antagonist activity at Beta-catenin/TCF in rat IEC-6 cells assessed as inhibition of Wnt-3a-induced axin2 expression up to 0.7 uM preincubated for 6 hrs followed by Wnt-3a induction measured after 12 hrs by qPCR analysis; type: cell-based; in short: as §1
IEC-6 [26] = assay: Antagonist activity at Beta-catenin/TCF in rat IEC-6 cells assessed as inhibition of Wnt-3a-induced axin2 expression up to 69 uM preincubated for 6 hrs followed by Wnt-3a induction measured after 12 hrs by qPCR analysis; type: cell-based; in short: as §1
IEC-6 [27] = assay: Antagonist activity at Beta-catenin/TCF in rat IEC-6 cells assessed as inhibition of Wnt-3a-induced lgr5 expression up to 69 uM preincubated for 6 hrs followed by Wnt-3a induction measured after 12 hrs by qPCR analysis; type: cell-based; in short: as §1

COc1ccc(-c2nc3c(=O)n(C)c(=O)nc-3n(CCO)n2)cc1
inhibition (IEC-6 [1]): inactive
inhibition (IEC-6 [2]): inactive

COc1c(C[C@@H](C)OC(=O)Oc2ccc(O)cc2)c2c3c(C[C@@H](C)OC(=O)c4ccccc4)c(OC)c(=O)c4c(O)cc(OC)c(c5c(OC)cc(O)c(c1=O)c52)c43 [CALPHOSTIN C]
IC50 [3]: 550 nM
IC50 [4]: 390 nM

Cn1ncnc2c(=O)n(C)c(=O)nc1-2
inhibition (DLD-1 [5]): Active
IC50 [3]: 330 nM
IC50 [4]: 290 nM
inhibition (RKO [6]): Active

CCN(CC)CCOc1ccc(-c2nc3c(=O)n(C)c(=O)nc-3n(-c3ccccc3)n2)cc1
remaining at 0.5 h, 1 µM [7]: 70.7%
remaining at 10 min, 1 µM [8]: 92.2%
Stability (Liver [9]): 110%
IC50 [3]: 300 nM
t1/2 (Liver [10]): 34.7 min
remaining at 1 h, 1 µM [11]: 31.8%
IC50 [4]: 260 nM

COc1ccc(-c2nc3c(=O)n(C)c(=O)nc-3n(C)n2)cc1
IC50 [3]: 2670 nM
Activity (DLD-1 [12]): Active
IC50 [4]: 1530 nM
Activity (DLD-1 [13]): Active

CCN(CC)CCOc1ccc(-c2nnc3c(n2)c(=O)n(C)c(=O)n3-c2ccccc2)cc1
inhibition (IEC-6 [14]): Active
IC50 [4]: 165000 nM

Cn1nc(-c2ccc(Cl)cc2)nc2c(=O)n(C)c(=O)nc1-2
inhibition (DLD-1 [15]): Active
IC50 [3]: 1770 nM
inhibition (RKO [16]): Active
Activity [17]: Active
Activity [18]: Active
Activity (SW480 [19]): Active
Activity (DLD-1 [12]): Active
Activity (SW480 [20]): Active
Activity (DLD-1 [21]): Active
Activity (HEK-293T): inactive
IC50 [4]: 1530 nM
Activity (SW480 [22]): Dose-dependent effect
Activity (DLD-1 [13]): Active
Activity [23]: inactive

CCN(CC)CCOc1ccc(-c2nc3c(=O)n(C)c(=O)nc-3n(C)n2)cc1
inhibition (IEC-6 [24]): inactive
inhibition (IEC-6 [25]): inactive

Oc1nc(-c2ccc(C(F)(F)F)cc2)nc2c1CSCC2
IC50 [3]: 640 nM
IC50 [4]: 2900 nM

COc1ccc(-c2nc3c(=O)n(C)c(=O)nc-3n(-c3ccccc3)n2)cc1
IC50 [3]: 2670 nM
IC50 [4]: 2100 nM

CCN(CC)CCOc1ccc(-c2nnc3c(n2)c(=O)n(C)c(=O)n3C)cc1
inhibition (IEC-6 [26]): inactive
inhibition (IEC-6 [27]): inactive
